In ChEMBL document CHEMBL3576758, “Creation of Customized Bioactivity within a 14-Membered Macrolide Scaffold: Design, Synthesis, and Biological Evaluation Using a Family-18 Chitinase” (J Med Chem, 2015):
Values belong to the compound of their own block, whether it stands above or below them.

Legend:
Chitinase B [1] = target: T1, Chitinase B (Serratia marcescens, UniProt P11797); experiment: Inhibition of Serratia marcescens chitinase ChiB assessed as reduction in chitinolytic activity using 4MU-(GlcNAc)2 substrate by fluorescence based assay
T1 sequence (P11797 whole entry): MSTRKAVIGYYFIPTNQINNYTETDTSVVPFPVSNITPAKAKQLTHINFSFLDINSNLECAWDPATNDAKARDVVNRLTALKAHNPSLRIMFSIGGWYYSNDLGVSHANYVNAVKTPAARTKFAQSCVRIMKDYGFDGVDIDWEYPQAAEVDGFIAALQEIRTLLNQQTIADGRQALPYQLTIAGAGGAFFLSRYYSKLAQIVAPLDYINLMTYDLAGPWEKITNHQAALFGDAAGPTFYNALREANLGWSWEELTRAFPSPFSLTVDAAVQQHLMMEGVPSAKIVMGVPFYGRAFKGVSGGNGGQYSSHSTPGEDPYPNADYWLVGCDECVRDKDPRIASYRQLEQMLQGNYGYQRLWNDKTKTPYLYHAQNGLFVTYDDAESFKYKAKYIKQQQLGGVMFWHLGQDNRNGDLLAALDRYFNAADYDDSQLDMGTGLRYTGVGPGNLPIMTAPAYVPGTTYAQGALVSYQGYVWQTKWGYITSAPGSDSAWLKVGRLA
Summary of the method: (§1)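 Crude SmChiB: supernatant of sonicated E. coli DH5α carrying pMCB7, grown 24 h at 37 °C in LB with ampicillin and 0.5 mM IPTG, then diluted ×40. Enzyme and inhibitors (in MeOH) were mixed in 0.1 M phosphate, pH 7.0, at 37 °C, and 80 μM 4MU(GlcNAc)2 solution was added. Fluorescence (ex 355/em 460 nm) was read every 60 s, with rates corrected for inhibitor quenching. IC50 was taken from sigmoidal dose–response fits.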

Staphylococcus aureus [2] = experiment: Antibacterial activity against methicillin-sensitive Staphylococcus aureus FDA209P by antimicrobial disk and dilution susceptibility test; format: functional
Staphylococcus aureus [3] = experiment: Antibacterial activity against methicillin-sensitive Staphylococcus aureus Smith by antimicrobial disk and dilution susceptibility test; format: functional
[4] = tested on: Staphylococcus epidermidis; experiment: Antibacterial activity against Staphylococcus epidermidis KUB795 by antimicrobial disk and dilution susceptibility test; format: functional
Micrococcus luteus = experiment: Antibacterial activity against Micrococcus luteus ATCC 9341 by antimicrobial disk and dilution susceptibility test; format: functional
Enterococcus faecalis = experiment: Antibacterial activity against Enterococcus faecalis ATCC 29212 by antimicrobial disk and dilution susceptibility test; format: functional
Escherichia coli = experiment: Antibacterial activity against Escherichia coli NIHJ JC-2 by antimicrobial disk and dilution susceptibility test; format: functional
Citrobacter freundii = experiment: Antibacterial activity against Citrobacter freundii ATCC 8090 by antimicrobial disk and dilution susceptibility test; format: functional
Klebsiella pneumoniae = experiment: Antibacterial activity against Klebsiella pneumoniae NCTC 9632 by antimicrobial disk and dilution susceptibility test; format: functional
Proteus mirabilis = experiment: Antibacterial activity against Proteus mirabilis IFO3849 by antimicrobial disk and dilution susceptibility test; format: functional
Proteus vulgaris = experiment: Antibacterial activity against Proteus vulgaris OX-19 by antimicrobial disk and dilution susceptibility test; format: functional
Morganella morganii = experiment: Antibacterial activity against Morganella morganii IID Kono by antimicrobial disk and dilution susceptibility test; format: functional
Serratia marcescens = experiment: Antibacterial activity against Serratia marcescens IFO12648 by antimicrobial disk and dilution susceptibility test; format: functional
Enterobacter cloacae = experiment: Antibacterial activity against Enterobacter cloacae IFO13535 by antimicrobial disk and dilution susceptibility test; format: functional
Klebsiella aerogenes = experiment: Antibacterial activity against Enterobacter aerogenes NCTC 10006 by antimicrobial disk and dilution susceptibility test; format: functional
Pseudomonas aeruginosa [5] = experiment: Antibacterial activity against Pseudomonas aeruginosa 46001 by antimicrobial disk and dilution susceptibility test; format: functional
Pseudomonas aeruginosa [6] = experiment: Antibacterial activity against Pseudomonas aeruginosa E-2 by antimicrobial disk and dilution susceptibility test; format: functional
[7] = tested on: Acinetobacter calcoaceticus; experiment: Antibacterial activity against Acinetobacter calcoaceticus IFO12552 by antimicrobial disk and dilution susceptibility test; format: functional
Chitinase B [8] = target: T1, Chitinase B; experiment: Inhibition of Serratia marcescens chitinase ChiB; summary of the method: as §1

IC50 (Chitinase B [1]): 3.3 µM
Structure (SMILES): CC[C@H]1OC(=O)[C@H](C)[C@@H](OCc2cn(CCNC(=N)NC(=O)NC)nn2)[C@H](C)[C@@H](O)[C@](C)(O)C[C@@H](C)[C@@H]2OC(C)(C)O[C@H]([C@H]2C)[C@]1(C)O

IC50 (Chitinase B [1]): 0.036 µM
MIC (Staphylococcus aureus [2]): > 64 µg/mL
MIC (Staphylococcus aureus [3]): > 64 µg/mL
MIC [4]: > 64 µg/mL
MIC (Micrococcus luteus): > 64 µg/mL
MIC (Enterococcus faecalis): > 64 µg/mL
MIC (Escherichia coli): > 64 µg/mL
MIC (Citrobacter freundii): > 64 µg/mL
MIC (Klebsiella pneumoniae): > 64 µg/mL
MIC (Proteus mirabilis): > 64 µg/mL
MIC (Proteus vulgaris): > 64 µg/mL
MIC (Morganella morganii): > 64 µg/mL
MIC (Serratia marcescens): > 64 µg/mL
MIC (Enterobacter cloacae): > 64 µg/mL
MIC (Klebsiella aerogenes): > 64 µg/mL
MIC (Pseudomonas aeruginosa [5]): > 64 µg/mL
MIC (Pseudomonas aeruginosa [6]): > 64 µg/mL
MIC [7]: > 64 µg/mL
Structure (SMILES): C#CCO[C@@H]1[C@@H](C)[C@H](OC(=O)NCCCNC(=N)NC(=O)NC)[C@@H](C)C(=O)O[C@H](CC)[C@@](C)(O)[C@@H]2OC(C)(C)O[C@H]([C@@H]2C)[C@H](C)C[C@@]1(C)O

IC50 (Chitinase B [1]): > 300 µM
Structure (SMILES): CNC(=O)NC(=N)n1cccn1

IC50 (Chitinase B [8]): 0.033 µM
Structure (SMILES): CC(=O)NC(=N)NCCC[C@@H]1NC(=O)[C@H](CCCC(=O)O)NC(=O)[C@H](Cc2c[nH]cn2)N2C(=O)[C@H](C[C@H]2O)NC(=O)[C@H]2CCCN2C1=O [ARGADIN]

IC50 (Chitinase B [1]): 11.9 µM
Structure (SMILES): CC[C@H]1OC(=O)[C@H](C)[C@@H](O)[C@H](C)[C@@H](OCc2cn(CCNC(=N)NC(=O)NC)nn2)[C@](C)(O)C[C@@H](C)[C@@H]2OC(C)(C)O[C@H]([C@H]2C)[C@]1(C)O

IC50 (Chitinase B [1]): 0.217 µM
Structure (SMILES): C#CCO[C@@H]1[C@@H](C)[C@H](OC(=O)NCCCCNC(=N)NC(=O)NC)[C@@H](C)C(=O)O[C@H](CC)[C@@](C)(O)[C@@H]2OC(C)(C)O[C@H]([C@@H]2C)[C@H](C)C[C@@]1(C)O

IC50 (Chitinase B [1]): 24.1 µM
Structure (SMILES): CC[C@H]1OC(=O)[C@H](C)[C@@H](O)[C@H](C)[C@@H](O)[C@](C)(O)C[C@@H](C)/C(=N\OCc2cn(CCNC(=N)NC(=O)NC)nn2)[C@H](C)[C@@H](O)[C@]1(C)O

Further lines, the compound ahead of its results:

Structure (SMILES): CC[C@H]1OC(=O)[C@H](C)[C@@H](O[C@H]2C[C@@](C)(OC)[C@@H](O)[C@H](C)O2)[C@H](C)[C@@H](O[C@@H]2O[C@H](C)C[C@H](N(C)C)[C@H]2O)[C@](C)(O)C[C@@H](C)C(=O)[C@H](C)[C@@H](O)[C@]1(C)O [ERYTHROMYCIN]
IC50 (Chitinase B [1]): > 300 µM

Structure (SMILES): C#CCO[C@@H]1[C@@H](C)[C@H](O)[C@@H](C)C(=O)O[C@H](CC)[C@@](C)(O)[C@@H]2OC(C)(C)O[C@H]([C@@H]2C)[C@H](C)C[C@@]1(C)O
IC50 (Chitinase B [1]): > 300 µM

Structure (SMILES): CNC(=O)NC(=N)NCCN=[N+]=[N-]
IC50 (Chitinase B [1]): 7 µM

Structure (SMILES): CC[C@H]1OC(=O)[C@H](C)[C@@H](O)[C@H](C)[C@@H](O)[C@](C)(O)C[C@@H](C)[C@@H]2OC(C)(C)O[C@H]([C@H]2C)[C@]1(C)O
IC50 (Chitinase B [1]): > 300 µM

Structure (SMILES): CC(=O)N[C@H]1[C@H](O[C@H]2[C@@H](O)[C@@H](NC(C)=O)[C@H](O[C@H]3[C@H](O)[C@H]4N=C(N(C)C)O[C@H]4[C@@H]3CO)O[C@@H]2CO)O[C@H](CO)[C@@H](O)[C@H]1O [ALLOSAMIDIN]
IC50 (Chitinase B [1]): 0.09 µM
